Experimental data published in ChEMBL document CHEMBL4706601, “The endocannabinoid system dual-target ligand N-cycloheptyl-1,2-dihydro-5-bromo-1-(4-fluorobenzyl)-6-methyl-2-oxo-pyridine-3-carboxamide improves disease severity in a mouse model of multiple sclerosis” (Eur J Med Chem, 2020).
Calls of active or inactive are those of the source. The calls are words filed in the database; no cut-off is given here.

Assays:
[1] = molecular target: Cannabinoid receptor 1 (Rattus norvegicus) (UniProt P20272); assay: Agonist activity at CB1R in Sprague-Dawley rat hippocampal synaptosomes assessed as inhibition of 4-AP evoked glutamate release at 10 uM preincubated for 8 mins followed by 4-AP addition by HPLC analysis; format: subcellular; settings: Hippocampus, filed as agonist
Chain of Cannabinoid receptor 1 (Rattus norvegicus) (P20272 whole entry, the tested form may be a part): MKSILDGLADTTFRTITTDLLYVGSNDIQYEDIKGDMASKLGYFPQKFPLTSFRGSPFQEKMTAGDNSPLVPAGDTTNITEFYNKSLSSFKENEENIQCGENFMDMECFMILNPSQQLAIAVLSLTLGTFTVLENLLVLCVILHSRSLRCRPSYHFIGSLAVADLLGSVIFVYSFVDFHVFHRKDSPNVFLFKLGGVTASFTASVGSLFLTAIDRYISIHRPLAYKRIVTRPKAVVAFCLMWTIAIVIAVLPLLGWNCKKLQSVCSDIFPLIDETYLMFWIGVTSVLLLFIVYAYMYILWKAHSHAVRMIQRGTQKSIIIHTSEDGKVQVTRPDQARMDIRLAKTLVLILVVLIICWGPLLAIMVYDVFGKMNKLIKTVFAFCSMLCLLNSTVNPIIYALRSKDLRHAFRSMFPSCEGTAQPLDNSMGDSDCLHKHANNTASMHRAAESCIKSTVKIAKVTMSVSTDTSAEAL
In short: (§1)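 Rat (male Sprague Dawley, 200-250 g) hippocampal synaptosomes from Percoll gradient, superfused at 37 °C (0.5 ml/min); 4-AP 600 μM for 2 min. Compounds and antagonists (SR141716A, SR144528, 1 μM) added 8 min before 4-AP and kept during it; basal effects tested by 2-min exposure alone. Endogenous glutamate by HPLC as pmol/mg protein; overflow = stimulated minus basal in control chambers; n = 3–9, triplicate.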

Mus musculus [2] = assay: (§2) Antiinflammatory activity in MOG (35 to 55 residues)/pertussis toxin-induced experimental autoimmune encephalomyelitis C57BL/6J mouse model assessed as improvement in late stage disease severity at 10 mg/kg, ip dosed once daily for 20 days starting from day 10 to 16 post immunization and measured at day 10 to 19 post treatment; format: functional, organism-based; settings: time 10-19 day
In short: (§3)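 Active EAE in mice: 200 µg MOG35-55 in CFA (4 mg/ml M. tuberculosis) s.c. at hips and tail root, plus pertussis toxin 300 ng i.p. after immunization and 48 h later. Daily i.p. dosing (DMSO vehicle) for 20 days from each mouse's onset (day 10–16); onset = day 1. Daily clinical score; multiple t-tests with Holm-Sidak.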

Mus musculus [3] = assay: Antinociceptive activity in CD-1 albino mouse model of oxaliplatin-induced neuropathic pain assessed as decrease in pain-related behaviour by measuring efficacy onset and time duration at 5 to 50 mg/kg, po treated on day 15 post oxaliplatin treatment and measured after 15 to 75 mins post dose by cold plate test; format: functional; settings: dose 5-50 mg/kg; time 15-75 min
In short: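 Male CD-1 mice (22-25 g) given oxaliplatin 2.4 mg/kg i.p. in 5% glucose on days 1-2, 5-9, 12-14; tested day 15. Compound in 1% carboxymethylcellulose orally at 5, 10, 20, 50 mg/kg. Cold plate licking latency at 15, 30, 45, 60, 75 min post dose. Selective CB1R and CB2R antagonists co-tested. 16 mice per treatment across 2 sessions; one-way ANOVA with Bonferroni.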

[4] = molecular target: Cannabinoid receptor 2 (Mus musculus) (UniProt P47936); assay: Agonist activity at CB2R in LPS induced mouse BV2 cells assessed as reduction in IL-1beta secretion at 10 uM preincubated with CB2R antagonist, SR144528 for 15 mins followed by compound additon for 30 mins after LPS stimulation for 4 hrs by ELISA; format: cell-based; settings: BV-2, time 270.0 min
Chain of Cannabinoid receptor 2 (Mus musculus) (P47936 whole entry): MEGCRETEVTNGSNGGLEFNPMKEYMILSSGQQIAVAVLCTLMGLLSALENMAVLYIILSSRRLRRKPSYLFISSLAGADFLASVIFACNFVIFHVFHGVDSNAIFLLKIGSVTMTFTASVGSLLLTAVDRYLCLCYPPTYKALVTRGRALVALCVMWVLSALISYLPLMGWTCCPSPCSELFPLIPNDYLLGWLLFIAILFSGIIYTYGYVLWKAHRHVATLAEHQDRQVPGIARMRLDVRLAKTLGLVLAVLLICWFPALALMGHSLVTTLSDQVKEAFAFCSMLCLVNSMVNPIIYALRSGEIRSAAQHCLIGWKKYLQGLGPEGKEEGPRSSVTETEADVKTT
In short: (§4)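 BV-2 murine microglia grown in high-glucose DMEM with 10% FBS. Treatments in FBS-free medium: test agonist 10 μM for 30 min, then LPS 5 μg/ml for 4 h; SR144528 10 μM given 15 min before agonist. DMSO ≤0.1% final. Medium spun 10 min at 1000×g; IL-1β, IL-6, IL-10 quantified by ELISA; three independent experiments in duplicate.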

[5] = molecular target: Cannabinoid receptor 1 (Rattus norvegicus) (UniProt P20272); assay: Agonist activity at CB1R in Sprague-Dawley rat hippocampal synaptosomes assessed as inhibition of 4-AP evoked glutamate release at 1 uM preincubated for 8 mins followed by 4-AP addition by HPLC analysis; format: subcellular; settings: Hippocampus; in short: as §1
Mus musculus [6] = assay: as §2, with “improvement in early stage disease” for “improvement in late stage disease”, “at day 2 to 4” for “at day 10 to 19”, “2 to 4 post treatment” for “10 to 19 post treatment”; format: functional, organism-based; settings: time 2-4 day; in short: as §3
Mus musculus [7] = assay: as §2, with “reduction” for “improvement”, “clinical scores” for “late stage disease severity”, “from 2” for “at day 10”, “4 days” for “19”; format: functional; settings: time 2-4 day; in short: as §3
[8] = molecular target: Cannabinoid receptor 2 (Mus musculus) (UniProt P47936); assay: Agonist activity at CB2R in LPS induced mouse BV2 cells assessed as reduction in IL-6 secretion at 10 uM preincubated with CB2R antagonist, SR144528 for 15 mins followed by compound additon for 30 mins after LPS stimulation for 4 hrs by ELISA; format: cell-based; settings: BV-2, time 270.0 min; in short: as §4
Cannabinoid receptor 2 [9] = molecular target: T1, Cannabinoid receptor 2 (Homo sapiens, UniProt P34972); assay: (§5) Competitive antagonist activity at human CB2R expressed in CHO cell membranes assessed as N-cycloheptyl-1,2-dihydro-5-bromo-1-(4-fluoro benzyl)-6-methyl-2-oxo-pyridine-3-carboxamide Emax at 1000 nM preincubated with compound for 30 mins followed by GTPgammaS addition and measured after 90 mins by [35S]GTPgammaS assay (reference value: 210%); format: functional; settings: Membrane, filed as antagonist, time 120.0 min
T1 sequence (P34972 whole entry): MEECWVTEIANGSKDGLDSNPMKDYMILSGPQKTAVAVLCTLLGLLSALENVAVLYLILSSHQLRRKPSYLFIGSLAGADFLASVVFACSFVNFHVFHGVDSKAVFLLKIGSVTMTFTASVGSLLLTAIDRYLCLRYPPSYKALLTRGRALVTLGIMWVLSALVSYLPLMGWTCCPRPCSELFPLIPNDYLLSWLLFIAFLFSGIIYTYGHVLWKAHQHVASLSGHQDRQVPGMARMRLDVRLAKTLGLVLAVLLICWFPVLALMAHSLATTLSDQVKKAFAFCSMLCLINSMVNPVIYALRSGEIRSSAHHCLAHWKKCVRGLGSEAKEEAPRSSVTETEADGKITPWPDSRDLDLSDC
In short: (§6)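 hCB2 CHO membranes in GTPγS buffer (10 μM GDP, 0.1 nM [35S]GTPγS, pH 7.4) pre-incubated 30 min with antagonist at 300 nM or 1 µM, then agonist or inverse agonist concentration series, 90 min at 30 °C. EC50 and Emax reported with 95% CI; Schild analysis; controls CP55,940 100 nM and AM630 1 μM; ≥3 experiments in triplicate.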

Cannabinoid receptor 2 [10] = molecular target: T1, Cannabinoid receptor 2; assay: as §5, with “300” for “1000”; format: functional; settings: Membrane, filed as antagonist, time 120.0 min; in short: as §6
Cannabinoid receptor 2 [11] = molecular target: T1, Cannabinoid receptor 2; assay: (§7) Non-competitive antagonist activity at human CB2R expressed in CHO cell membranes assessed as N-cycloheptyl-1,2-dihydro-1-(4-fluorobenzyl)-6-methyl-2-oxo-5-phenyl-pyridine-3-carboxamide Emax at 1000 nM preincubated with compound for 30 mins followed by GTPgammaS addition and measured after 90 mins by [35S]GTPgammaS assay (reference value: -49.9%); format: functional; settings: Membrane, filed as antagonist, time 120.0 min
In short: (§8)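 hCB2 membranes from stably transfected CHO cells (10 µg) pre-incubated 30 min with antagonist, then an inverse-agonist concentration series added. Buffer: 50 mM Tris-HCl, 3 mM MgCl2, 0.2 mM EDTA, 100 mM NaCl, 0.5% fatty-acid-free BSA, pH 7.4, with 10 µM GDP and 0.1 nM [35S]GTPγS. Incubated 90 min at 30 °C, then filtered. Non-specific binding measured with 10 µM GTPγS. Emax given with 95% CI; at least 3 experiments, each in triplicate.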

Cannabinoid receptor 2 [12] = molecular target: T1, Cannabinoid receptor 2; assay: Antagonist activity at human CB2R expressed in CHO cell membranes preincubated for 30 mins followed by GTPgammaS addition and measured after 90 mins by [35S]GTPgammaS assay; format: functional, Membrane
In short: (§9)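 In-house CHO membranes expressing hCB1 or hCB2 (10 µg) in 50 mM Tris-HCl, 3 mM MgCl2, 0.2 mM EDTA, 100 mM NaCl, 0.5% fatty-acid-free BSA, pH 7.4, with 10 μM GDP and 0.1 nM [35S]GTPγS. Incubated 90 min at 30 °C; antagonist pre-incubated 30 min. Nonspecific binding with 10 μM GTPγS; bound label by filtration and counting; ≥3 experiments in triplicate.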

Cannabinoid receptor 2 [13] = molecular target: T1, Cannabinoid receptor 2; assay: as §5, with “100” for “1000”; format: functional; settings: Membrane, filed as antagonist, time 120.0 min
Cannabinoid receptor 1 = Cannabinoid receptor 1 (Homo sapiens, UniProt P21554); assay: Antagonist activity at human CB1R expressed in CHO cell membranes preincubated for 30 mins followed by GTPgammaS addition and measured after 90 mins by [35S]GTPgammaS assay; format: functional, Membrane; in short: as §9
Chain of Cannabinoid receptor 1 (P21554 whole entry): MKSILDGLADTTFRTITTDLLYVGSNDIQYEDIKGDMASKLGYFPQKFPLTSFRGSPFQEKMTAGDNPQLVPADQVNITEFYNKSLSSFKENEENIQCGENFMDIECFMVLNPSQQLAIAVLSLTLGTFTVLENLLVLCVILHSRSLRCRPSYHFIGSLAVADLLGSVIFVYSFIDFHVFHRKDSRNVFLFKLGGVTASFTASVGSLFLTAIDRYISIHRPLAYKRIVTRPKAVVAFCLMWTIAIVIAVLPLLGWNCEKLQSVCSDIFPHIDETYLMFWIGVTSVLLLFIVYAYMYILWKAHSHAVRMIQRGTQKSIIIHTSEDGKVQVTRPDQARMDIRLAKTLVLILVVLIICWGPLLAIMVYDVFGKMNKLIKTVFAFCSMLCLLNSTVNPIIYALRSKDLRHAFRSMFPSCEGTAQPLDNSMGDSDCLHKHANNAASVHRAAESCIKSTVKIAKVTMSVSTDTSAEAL

Cannabinoid receptor 2 [14] = molecular target: T1, Cannabinoid receptor 2; assay: as §7, with “300” for “1000”; format: functional; settings: Membrane, filed as antagonist, time 120.0 min; in short: as §8

Row | Structure (SMILES) | Activity [1] | Activity (Mus musculus [2]) | Time (Mus musculus [3]) [min] | Activity [4] | Activity [5] | Activity (Mus musculus [6]) | inhibition in vivo at 10 mg/kg (Mus musculus [7]) [%] | Activity [8] | Emax (Cannabinoid receptor 2 [9]) [%] | Emax (Cannabinoid receptor 2 [10]) [%] | Emax (Cannabinoid receptor 2 [11]) [%] | EC50 (Cannabinoid receptor 2 [12]) [nM] | Emax (Cannabinoid receptor 2 [13]) [%] | EC50 (Cannabinoid receptor 1) [nM] | Emax (Cannabinoid receptor 2 [14]) [%]
1 | Cc1c(Br)cc(C(=O)NC2CCCCCC2)c(=O)n1Cc1ccc(F)cc1 | Active | Active | 15 | inactive | inactive | Active | 30 | inactive | – | – | – | – | – | – | –
2 | COc1ccc(-c2cc(C(=O)NC3CCCCCC3)c(=O)n(Cc3ccc(F)cc3)c2C)cc1 | – | – | – | – | – | – | – | – | 208 | 209 | -24.9 | 170 | 219 | 270 | -28.6
